The source made the active and inactive calls. No cut-off for these calls is given here.
What was measured:
Caspase-1 (Homo sapiens) = molecular target: T1, Caspase-1 (Homo sapiens) (UniProt P29466); test: Inhibition of caspase 1
T1 sequence (whole entry): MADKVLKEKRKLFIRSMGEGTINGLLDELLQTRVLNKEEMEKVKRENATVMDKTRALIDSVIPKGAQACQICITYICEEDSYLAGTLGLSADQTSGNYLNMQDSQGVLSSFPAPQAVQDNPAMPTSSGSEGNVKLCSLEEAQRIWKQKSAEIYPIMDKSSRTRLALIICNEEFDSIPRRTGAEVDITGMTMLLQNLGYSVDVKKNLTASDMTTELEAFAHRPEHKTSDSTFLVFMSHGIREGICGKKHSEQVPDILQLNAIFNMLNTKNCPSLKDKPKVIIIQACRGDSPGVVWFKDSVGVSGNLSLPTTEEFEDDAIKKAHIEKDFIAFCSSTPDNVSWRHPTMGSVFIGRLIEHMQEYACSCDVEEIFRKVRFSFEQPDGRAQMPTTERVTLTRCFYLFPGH

[1] = molecular target: Stromelysin-1 (Homo sapiens) (UniProt P08254); test: Inhibition of MMP3
Stromelysin-1 (Homo sapiens), sequence (P08254 100-477 limits assumed): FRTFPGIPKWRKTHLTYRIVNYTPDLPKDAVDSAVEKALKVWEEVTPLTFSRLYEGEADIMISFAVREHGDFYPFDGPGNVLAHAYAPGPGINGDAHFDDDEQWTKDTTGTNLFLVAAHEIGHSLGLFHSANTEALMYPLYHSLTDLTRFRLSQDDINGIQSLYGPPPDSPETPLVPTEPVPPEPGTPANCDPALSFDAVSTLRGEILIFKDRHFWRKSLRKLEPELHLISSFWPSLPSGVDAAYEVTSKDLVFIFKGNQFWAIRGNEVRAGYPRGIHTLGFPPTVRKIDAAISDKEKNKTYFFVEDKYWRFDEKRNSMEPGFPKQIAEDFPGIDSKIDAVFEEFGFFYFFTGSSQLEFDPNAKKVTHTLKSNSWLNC

NCI-H460 = test: Growth inhibition of human NCI-H460 cells; format: functional, cell-based
Summary of the method: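 Run by the NCI Developmental Therapeutics Program human cancer cell line screen in its single-dose–response format.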

SMILES	Activity (Caspase-1 (Homo sapiens))	Activity [1]	Activity (NCI-H460)
C[C@@H]1O[C@@H]2OC(=O)[C@]3(C)C[C@@H]4[C@](C)(C(=O)C=C5C(=CC(=O)OC5(C)C)[C@@]45CO5)[C@H](C1=O)[C@H]23	Active	Active	Active
COC(=O)[C@]12C(=O)[C@H](C)O[C@@H]3OC(=O)[C@](C)(C[C@H]4[C@]5(CO5)C5=CC(=O)OC(C)(C)C5=CC[C@@]41C)[C@@H]32	Active	Active	
COC(=O)[C@]12C(=O)[C@H](C)O[C@@H]3OC(=O)[C@](C)(C[C@H]4C(C)=C5CC(=O)OC(C)(C)C5=CC[C@@]41C)[C@@H]32	Active	Active	

Further lines, with some results ahead:

Activity (Caspase-1 (Homo sapiens))	Activity [1]	SMILES	Activity (NCI-H460)
Active	Active	C=C1[C@@]2(C)C[C@H]3[C@@]4(C)C(=CC[C@]3(C)[C@]1(C(=O)OC)C(=O)[C@@](C)(O)C2=O)C(C)(C)C(=O)C[C@H]4O	
Active	Active	C=C1[C@@]2(C)C[C@H]3C(C)=C4CC(=O)OC(C)(C)C4=CC[C@]3(C)[C@]1(C(=O)OC)C(=O)[C@@](C)(O)C2=O	Active
